Activity calls are given as the source filed them. The calls are words filed in the database; no cut-off is given here.
Legend:
HCT-116 [1] = assay: Induction of ROS generation in human HCT116 cells at 20 and 40 uM incubated for 3 hrs after pre-incubation with 3 mM NAC for 1 hr by DCFDA staining based flow cytometry; format: functional, cell-based
Outline: (§1)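 Cells were exposed for 3 h to compound, or to 25 µM H2O2 as positive control. Where indicated, 3 mM N-acetylcysteine was given 1 h before treatment. Pellets were stained with DCF-DA for 30 min, and intracellular ROS was read as fluorescence shift by flow cytometry against untreated controls.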

MDA-MB-231 [2] = assay: Induction of ROS generation in human MDA-MB-231 cells at 20 and 40 uM incubated for 3 hrs after pre-incubation with 3 mM NAC for 1 hr by DCFDA staining based flow cytometry; format: functional, cell-based; outline: as §1
HCT-116 [3] = assay: Induction of ROS generation in human HCT116 cells at 20 and 40 uM incubated for 3 hrs by DCFDA staining based fluorescence microscopy; format: functional, cell-based
Outline: (§2)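 After 3 h exposure at different concentrations, DCFH-DA fluorescence was imaged by fluorescence microscopy. H2O2 (25 µM) served as positive control. In some wells, cells were pretreated with 3 mM N-acetylcysteine before compound addition.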

MDA-MB-231 [4] = assay: Induction of ROS generation in human MDA-MB-231 cells at 20 and 40 uM incubated for 3 hrs by DCFDA staining based fluorescence microscopy; format: functional, cell-based; outline: as §2
NCI-H1299 [5] = assay: Induction of ROS generation in human H1299 cells at 20 and 40 uM incubated for 3 hrs after pre-incubation with 3 mM NAC for 1 hr by DCFDA staining based fluorescence microscopy; format: functional, cell-based; outline: as §2
HCT-116 [6] = assay: Induction of ROS generation in human HCT116 cells at 20 and 40 uM incubated for 3 hrs after pre-incubation with 3 mM NAC for 1 hr by DCFDA staining based fluorescence microscopy; format: functional, cell-based; outline: as §2
NCI-H1299 [7] = assay: Increase in PUMA protein expression in p53 deficient human H1299 cells at 10 to 40 uM by Western blot method; format: functional, cell-based
Outline: (§3)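 H1299 (p53-null), HCT116 (p53 wild type) and MDA-MB-231 (p53 mutant) cells were treated, then lysates were immunoblotted for p53, p21, PUMA and PARP. β-Actin served as loading control.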

NCI-H1299 [8] = assay: Increase in cleaved PARP protein expression in p53 deficient human H1299 cells at 10 to 40 uM by Western blot method; format: functional, cell-based; outline: as §3
HCT-116 [9] = assay: Increase in p21'cip1 protein expression in wild type p53 expressing human HCT116 cells at 10 to 40 uM by Western blot method; format: functional, cell-based; outline: as §3
MDA-MB-231 [10] = assay: Increase in p53 protein expression in p53 mutant expressing human MDA-MB-231 cells at 10 to 40 uM by Western blot method; format: functional, cell-based; outline: as §3
HCT-116 [11] = assay: Induction of cell cycle arrest in wild type p53 expressing human HCT116 cells assessed as accumulation at G2/M phase incubated for 24 hrs by propidium iodide staining based flow cytometry; format: functional
MDA-MB-231 [12] = assay: Induction of cell cycle arrest in p53 mutant expressing human MDA-MB-231 cells assessed as accumulation at G2/M phase incubated for 24 hrs by propidium iodide staining based flow cytometry; format: functional
Mus musculus [13] = assay: Toxicity in mouse assessed as induction of weight loss at 120 mg/kg/week for 2 weeks; format: organism-based; conditions: in vivo, 336 h
Mus musculus [14] = assay: Toxic diuretic effect in 12 hrs fasted CD1 mouse assessed as increase in urine output at 10 mg/kg, ip measured 0 to 6 hrs post dose relative to untreated control; format: toxicity, organism-based; conditions: in vivo
Outline: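 Female CD-1 mice fasted 12 h, then given compound IP at 10 mg/kg in PEG/EtOH/H2O (54:14:32). Vehicle control group included. Mice were housed singly in metabolic cages with free access to water. Voided urine was collected in graduated tubes under the cages over 0–6 h and 6–24 h after injection.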

[15] = Cytotoxic activity against human SF188 cells assessed as inhibition of cell proliferation incubated for 72 hrs by MTT assay; format: functional, cell-based; conditions: SF-188, 72 h
Outline: (§4)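 MTT cell survival assay. IC50 is the concentration that inhibits tumour cell proliferation by 50%, read from cell survival curves. Values are given as mean ± SD of three independent experiments.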

MDA-MB-231 [16] = assay: Cytotoxic activity against human MDA-MB-231 cells assessed as inhibition of cell proliferation incubated for 72 hrs by MTT assay; format: functional, cell-based; conditions: MDA-MB-231, 72 h; outline: as §4
MDA-MB-468 [17] = assay: Cytotoxic activity against human MDA-MB-468 cells assessed as inhibition of cell proliferation incubated for 72 hrs by MTT assay; format: functional, cell-based; conditions: MDA-MB-468, 72 h; outline: as §4
MCF7 = assay: Cytotoxic activity against human MCF7 cells assessed as inhibition of cell proliferation incubated for 72 hrs by MTT assay; format: functional, cell-based; conditions: MCF7, 72 h; outline: as §4
HT-29 = assay: Cytotoxic activity against human HT-29 cells assessed as inhibition of cell proliferation incubated for 72 hrs by MTT assay; format: functional, cell-based; conditions: HT-29, 72 h; outline: as §4
[18] = Potency index, ratio of IC50 for ethacrynic acid to IC50 for test compound for cytotoxic activity against human H1299 cells assessed as inhibition of cell proliferation incubated for 72 hrs by MTT assay; format: functional
Outline: (§5)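 Index is the reference IC50 divided by the test IC50. Both IC50s were taken from MTT cell survival curves, each as mean ± SD of three independent experiments.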

[19] = Potency index, ratio of IC50 for ethacrynic acid to IC50 for test compound for cytotoxic activity against human GBM10 cells assessed as inhibition of cell proliferation incubated for 72 hrs by MTT assay; format: functional; outline: as §5
MDA-MB-468 [20] = assay: Potency index, ratio of IC50 for ethacrynic acid to IC50 for test compound for cytotoxic activity against human MDA-MB-468 cells assessed as inhibition of cell proliferation incubated for 72 hrs by MTT assay; format: functional
[21] = Potency index, ratio of IC50 for ethacrynic acid to IC50 for test compound for cytotoxic activity against human HT1080 cells assessed as inhibition of cell proliferation incubated for 72 hrs by MTT assay; format: functional, HT-1080; outline: as §5
MDA-MB-231 [22] = assay: Reduction in cellular total thiol levels in human MDA-MB-231 cells incubated for 3 hrs by Ellman's reagent based assay; format: functional, cell-based
Outline: (§6)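 Cells exposed to 0–40 µM compound for 3 h, then trypsinized. Total thiols in cell extracts were quantified with Ellman's reagent.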

[23] = Cytotoxic activity against human MCF10A cells assessed as inhibition of cell proliferation incubated for 72 hrs by MTT assay; format: cell-based; conditions: mcf-10a; outline: as §4
NCI-H1299 [24] = assay: Reduction in cellular total thiol levels in human H1299 cells incubated for 3 hrs by Ellman's reagent based assay; format: functional, cell-based; outline: as §6
HCT-116 [25] = assay: Induction of ROS generation in human HCT116 cells at 20 and 40 uM incubated for 3 hrs by DCFDA staining based flow cytometry; format: functional, cell-based; outline: as §1
[26] = molecular target: Glutathione S-transferase P (Homo sapiens) (UniProt P09211); assay: Inhibition of GSTP1 in human MDA-MB-231 cells assessed as reduction in GST-pi activity pre-incubated for 3 hrs followed by chlorodinitrobenzene and reduced glutathione addition by photometric assay
[27] = molecular target: Glutathione S-transferase P (Homo sapiens) (UniProt P09211); assay: Inhibition of GSTP1 in human HCT116 cells assessed as reduction in GST-pi activity at 50 uM pre-incubated for 3 hrs followed by chlorodinitrobenzene and reduced glutathione addition by photometric assay; conditions: HCT-116

Glutathione S-transferase P (Homo sapiens), sequence (P09211 2-210 limits assumed): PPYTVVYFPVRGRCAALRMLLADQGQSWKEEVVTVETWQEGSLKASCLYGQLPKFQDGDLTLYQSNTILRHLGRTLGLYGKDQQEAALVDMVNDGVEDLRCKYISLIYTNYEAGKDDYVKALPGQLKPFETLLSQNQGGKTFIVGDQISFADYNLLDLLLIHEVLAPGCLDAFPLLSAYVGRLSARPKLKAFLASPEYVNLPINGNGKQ

## C=C(CC)C(=O)c1ccc(OCC(=O)N[C@@H]2[C@@H](O)[C@H](O)[C@@H](CO)O[C@H]2O)c(Cl)c1Cl
HCT-116 [1]
  Activity: inactive
MDA-MB-231 [2]
  Activity: inactive
HCT-116 [3]
  Activity: Active
MDA-MB-231 [4]
  Activity: Active
NCI-H1299 [5]
  Activity: inactive
HCT-116 [6]
  Activity: inactive
NCI-H1299 [7]
  Activity: Active
NCI-H1299 [8]
  Activity: Active
HCT-116 [9]
  Activity: Active
MDA-MB-231 [10]
  Activity: Active
HCT-116 [11]
  Activity: Dose-dependent effect
MDA-MB-231 [12]
  Activity: Dose-dependent effect
Mus musculus [13]
  Activity: Non-toxic
Mus musculus [14]
  Activity: Non-toxic
[15]
  IC50: 12.3 µM
MDA-MB-231 [16]
  IC50: 12.2 µM
MDA-MB-468 [17]
  IC50: 18.4 µM
MCF7
  IC50: 10.1 µM
HT-29
  IC50: 21.7 µM
[18]
  Ratio IC50: 3
[19]
  Ratio IC50: 3
MDA-MB-468 [20]
  Ratio IC50: 3
[21]
  Ratio IC50: 3
MDA-MB-231 [22]
  Activity: Dose-dependent effect
[23]
  Activity: Non-toxic
NCI-H1299 [24]
  Activity: Dose-dependent effect
HCT-116 [25]
  Activity: Active
[26]
  Activity: Dose-dependent effect
[27]
  Imax: 60%
